According to ChEMBL document CHEMBL1126276, “Synthesis and antimalarial properties of 1-imino derivatives of 7-chloro-3-substituted-3,4-dihydro-1,9(2H,10H)-acridinediones and related structures” (J Med Chem, 1992):

Key:
Plasmodium berghei [1] = assay: Antimalarial activity in Plasmodium berghei infected mice (Mus musculus) after subcutaneous 160 mg/kg dose; format: functional
Outline: (§1)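 Normal drug-sensitive P. berghei strain in mice. Compound dissolved or suspended in sesame or peanut oil, given parenterally as a single subcutaneous dose 72 h postinfection.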

Plasmodium berghei [2] = assay: Antimalarial activity was measured against mice (Mus musculus) infected with Plasmodium berghei by subcutaneous administration of 320 mg/kg dose; format: organism-based; set-up: dose 320 mg/kg, route subcutaneous; conditions: in vivo, sc
Outline: (§2)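 […] in mice infected with a normal drug-sensitive P. berghei strain. Compound dissolved or suspended in sesame or peanut oil, given as a single subcutaneous dose 72 h postinfection.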

Plasmodium berghei [3] = assay: Antimalarial activity was measured against mice (Mus musculus) infected with Plasmodium berghei by subcutaneous administration of 640 mg/kg dose; format: organism-based; set-up: dose 640 mg/kg, route subcutaneous; conditions: in vivo, sc; outline: as §2
Plasmodium berghei [4] = assay: Antimalarial activity in Plasmodium berghei infected mice (Mus musculus) after subcutaneous 640 mg/kg dose; format: functional; outline: as §1
Plasmodium berghei [5] = assay: (§3) Antimalarial activity in Plasmodium berghei infected mice (Mus musculus) after 40 mg/kg subcutaneous dose; format: functional; outline: as §1
Plasmodium berghei [6] = assay: (§4) Antimalarial activity in Plasmodium berghei infected mice (Mus musculus) after 20 mg/kg subcutaneous dose; format: functional; outline: as §2
Plasmodium berghei [7] = assay: (§5) Antimalarial activity in Plasmodium berghei infected mice (Mus musculus) after 80 mg/kg subcutaneous dose; format: functional; outline: as §1
Plasmodium berghei [8] = assay: Antimalarial activity in Plasmodium berghei infected mice (Mus musculus) after subcutaneous 320 mg/kg dose; format: functional; outline: as §1
Plasmodium berghei [9] = assay: as §3; format: functional; outline: as §2; remark: listed apart in the source
Plasmodium berghei [10] = assay: Antimalarial activity was measured against mice (Mus musculus) infected with Plasmodium berghei by subcutaneous administration of 160 mg/kg dose; format: organism-based; set-up: dose 160 mg/kg, route subcutaneous; conditions: in vivo, sc; outline: as §2
Plasmodium berghei [11] = assay: as §4; format: functional; outline: as §1; remark: listed apart in the source
Plasmodium berghei [12] = assay: Antimalarial activity Plasmodium berghei infected mice (Mus musculus) after 640 mg/kg subcutaneous dose; format: functional; outline: as §2
Plasmodium berghei [13] = assay: Antimalarial activity in Plasmodium berghei infected mice (Mus musculus) after 320 mg/kg subcutaneous dose; format: functional; outline: as §2
Plasmodium berghei [14] = assay: as §5; format: functional; outline: as §2; remark: listed apart in the source
Plasmodium berghei [15] = assay: Antimalarial activity in Plasmodium berghei infected mice (Mus musculus) after 160 mg/kg subcutaneous dose; format: functional; outline: as §2

O=c1c2c(n(O)c3ccc(Cl)cc13)CC(c1ccc(C(F)(F)F)cc1)C/C2=N\CCCNCCO (centres undefined)
No. of cured mice (Plasmodium berghei [1]): 5
No. of toxic deaths (Plasmodium berghei [2]): 1
No. of toxic deaths (Plasmodium berghei [3]): 4
No. of cured mice (Plasmodium berghei [4]): 1
No. of cured mice (Plasmodium berghei [5]): 3
Delta mean survival time (Plasmodium berghei [6]): 6.4
No. of cured mice (Plasmodium berghei [7]): 5
No. of cured mice (Plasmodium berghei [8]): 4
Delta mean survival time (Plasmodium berghei [9]): 10.7

CN(C)CCC/N=C1\CC(c2ccc(C(F)(F)F)cc2)Cc2c1c(=O)c1cc(Cl)ccc1n2O (centres undefined)
No. of cured mice (Plasmodium berghei [1]): 3
No. of toxic deaths (Plasmodium berghei [2]): 3
No. of toxic deaths (Plasmodium berghei [10]): 2
No. of toxic deaths (Plasmodium berghei [3]): 5
No. of cured mice (Plasmodium berghei [11]): 5
No. of cured mice (Plasmodium berghei [4]): 1
No. of cured mice (Plasmodium berghei [5]): 5
No. of cured mice (Plasmodium berghei [7]): 4
No. of cured mice (Plasmodium berghei [8]): 2

CC1/C(=N\CCCN(C)C)c2c(n(O)c3ccc(Cl)cc3c2=O)CC1c1ccc(Cl)cc1Cl (centres undefined)
No. of cured mice (Plasmodium berghei [1]): 5
Delta mean survival time (Plasmodium berghei [12]): 1.8
Delta mean survival time (Plasmodium berghei [13]): 2.8
Delta mean survival time (Plasmodium berghei [14]): 16.8
No. of cured mice (Plasmodium berghei [11]): 1
No. of cured mice (Plasmodium berghei [4]): 1
No. of cured mice (Plasmodium berghei [5]): 5
Delta mean survival time (Plasmodium berghei [6]): 11.1
No. of cured mice (Plasmodium berghei [7]): 4
No. of cured mice (Plasmodium berghei [8]): 4

CC1/C(=N\CCCN(C)C)c2c(n(O)c3ccc(Cl)cc3c2=O)CC1c1ccc(C(F)(F)F)cc1 (centres undefined)
No. of toxic deaths (Plasmodium berghei [2]): 5
No. of toxic deaths (Plasmodium berghei [10]): 5
No. of toxic deaths (Plasmodium berghei [3]): 5
No. of cured mice (Plasmodium berghei [5]): 2
Delta mean survival time (Plasmodium berghei [6]): 8.1
No. of cured mice (Plasmodium berghei [7]): 5
Delta mean survival time (Plasmodium berghei [9]): 10.2

O=c1c2c(n(O)c3ccc(Cl)cc13)CC(c1cccc(C(F)(F)F)c1)C/C2=N\CCCCCCN1CCCCC1 (centres undefined)
No. of cured mice (Plasmodium berghei [1]): 2
No. of toxic deaths (Plasmodium berghei [2]): 5
Delta mean survival time (Plasmodium berghei [14]): 6.4
No. of toxic deaths (Plasmodium berghei [10]): 3
No. of toxic deaths (Plasmodium berghei [3]): 5
Delta mean survival time (Plasmodium berghei [9]): 4

CN(C)CCC/N=C1\CC(c2ccc(C(F)(F)F)cc2)Cc2nc3ccc(Cl)cc3c(O)c21 (centres undefined)
No. of cured mice (Plasmodium berghei [1]): 3
No. of toxic deaths (Plasmodium berghei [2]): 2
No. of toxic deaths (Plasmodium berghei [10]): 1
No. of toxic deaths (Plasmodium berghei [3]): 3
No. of cured mice (Plasmodium berghei [11]): 3
No. of cured mice (Plasmodium berghei [4]): 2
No. of cured mice (Plasmodium berghei [5]): 5
Delta mean survival time (Plasmodium berghei [6]): 10.4
No. of cured mice (Plasmodium berghei [7]): 5
No. of cured mice (Plasmodium berghei [8]): 2

O=c1c2c(n(O)c3ccc(Cl)cc13)CC(c1ccc(C(F)(F)F)cc1)C/C2=N\CCCN1CCCC1 (centres undefined)
No. of cured mice (Plasmodium berghei [1]): 5
No. of toxic deaths (Plasmodium berghei [2]): 1
No. of toxic deaths (Plasmodium berghei [3]): 4
No. of cured mice (Plasmodium berghei [11]): 1
No. of cured mice (Plasmodium berghei [4]): 1
No. of cured mice (Plasmodium berghei [5]): 2
Delta mean survival time (Plasmodium berghei [6]): 11
No. of cured mice (Plasmodium berghei [7]): 5
No. of cured mice (Plasmodium berghei [8]): 3
Delta mean survival time (Plasmodium berghei [9]): 10.8

CCc1ccc2nc3c(c(O)c2c1)/C(=N/CCCN(C)C)CC(c1ccc(C(F)(F)F)cc1)C3 (centres undefined)
Delta mean survival time (Plasmodium berghei [12]): 1.4
Delta mean survival time (Plasmodium berghei [15]): 1.9
No. of toxic deaths (Plasmodium berghei [10]): 1
No. of toxic deaths (Plasmodium berghei [3]): 4
Delta mean survival time (Plasmodium berghei [9]): 0.6

CN(C)CCC/N=C1\CC(c2ccc(C(F)(F)F)cc2)Cc2nc3ccc([N+](=O)[O-])cc3c(O)c21 (centres undefined)
No. of cured mice (Plasmodium berghei [1]): 4
No. of toxic deaths (Plasmodium berghei [2]): 2
Delta mean survival time (Plasmodium berghei [15]): 11.6
Delta mean survival time (Plasmodium berghei [14]): 8.9
No. of toxic deaths (Plasmodium berghei [3]): 4
No. of cured mice (Plasmodium berghei [4]): 1
Delta mean survival time (Plasmodium berghei [6]): 2.2
No. of cured mice (Plasmodium berghei [7]): 1
No. of cured mice (Plasmodium berghei [8]): 3
Delta mean survival time (Plasmodium berghei [9]): 5.4

CCN(CC)CC/N=C1\CC(c2ccc(Cl)c(Cl)c2)Cc2nc3ccc(Cl)cc3c(O)c21 (centres undefined)
No. of cured mice (Plasmodium berghei [1]): 5
Delta mean survival time (Plasmodium berghei [13]): 20
Delta mean survival time (Plasmodium berghei [14]): 8
No. of cured mice (Plasmodium berghei [11]): 2
No. of cured mice (Plasmodium berghei [4]): 5
No. of cured mice (Plasmodium berghei [5]): 4
Delta mean survival time (Plasmodium berghei [6]): 9.3
No. of cured mice (Plasmodium berghei [7]): 4
No. of cured mice (Plasmodium berghei [8]): 3
Delta mean survival time (Plasmodium berghei [9]): 8

CCN(CC)CC(C)(C)C/N=C1\CC(c2ccc(C(F)(F)F)cc2)Cc2c1c(=O)c1cc(Cl)ccc1n2O (centres undefined)
No. of cured mice (Plasmodium berghei [1]): 5
Delta mean survival time (Plasmodium berghei [14]): 12.5
No. of toxic deaths (Plasmodium berghei [3]): 2
No. of cured mice (Plasmodium berghei [11]): 3
No. of cured mice (Plasmodium berghei [4]): 3
No. of cured mice (Plasmodium berghei [5]): 3
Delta mean survival time (Plasmodium berghei [6]): 13
No. of cured mice (Plasmodium berghei [7]): 4
No. of cured mice (Plasmodium berghei [8]): 5
Delta mean survival time (Plasmodium berghei [9]): 11.2

O=C(O)c1ccc(C2CC(=O)c3c(n(O)c4ccc(Cl)cc4c3=O)C2)cc1 (centres undefined)
Delta mean survival time (Plasmodium berghei [12]): 0.9
Delta mean survival time (Plasmodium berghei [15]): -0.1
No. of toxic deaths (Plasmodium berghei [10]): 1
No. of toxic deaths (Plasmodium berghei [3]): 4
Delta mean survival time (Plasmodium berghei [9]): -0.1

CN(C)CCC/N=C1\CC(c2ccc(Cl)cc2Cl)Cc2c1c(=O)c1cc(Cl)ccc1n2O (centres undefined)
No. of cured mice (Plasmodium berghei [1]): 5
No. of toxic deaths (Plasmodium berghei [3]): 1
No. of cured mice (Plasmodium berghei [11]): 4
No. of cured mice (Plasmodium berghei [4]): 4
No. of cured mice (Plasmodium berghei [5]): 5
Delta mean survival time (Plasmodium berghei [6]): 10.6

CN(C)CCC/N=C1\CC(c2ccc(C(F)(F)F)cc2)Cc2nc3ccc(F)cc3c(O)c21 (centres undefined)
No. of cured mice (Plasmodium berghei [1]): 1
No. of toxic deaths (Plasmodium berghei [10]): 4
No. of toxic deaths (Plasmodium berghei [3]): 5
No. of cured mice (Plasmodium berghei [5]): 4
Delta mean survival time (Plasmodium berghei [9]): 14.9

CCCCNC(CC)C/N=C1\CC(c2ccc(C(F)(F)F)cc2)Cc2c1c(=O)c1cc(Cl)ccc1n2O (centres undefined)
No. of cured mice (Plasmodium berghei [1]): 5
No. of toxic deaths (Plasmodium berghei [3]): 1
No. of cured mice (Plasmodium berghei [11]): 2
No. of cured mice (Plasmodium berghei [4]): 4
No. of cured mice (Plasmodium berghei [5]): 2
Delta mean survival time (Plasmodium berghei [6]): 6
No. of cured mice (Plasmodium berghei [7]): 4
No. of cured mice (Plasmodium berghei [8]): 5
Delta mean survival time (Plasmodium berghei [9]): 7.7

CCN(CC)CCCC/N=C1\CC(c2ccc(C(F)(F)F)cc2)Cc2c1c(=O)c1cc(Cl)ccc1n2O (centres undefined)
No. of cured mice (Plasmodium berghei [1]): 5
No. of toxic deaths (Plasmodium berghei [3]): 4
No. of cured mice (Plasmodium berghei [11]): 2
No. of cured mice (Plasmodium berghei [5]): 4
Delta mean survival time (Plasmodium berghei [6]): 14
No. of cured mice (Plasmodium berghei [7]): 5
No. of cured mice (Plasmodium berghei [8]): 4
Delta mean survival time (Plasmodium berghei [9]): 10.5

CC1/C(=N\CCCN(C)C)c2c(nc3ccc(Cl)cc3c2O)CC1c1ccc(Cl)cc1Cl (centres undefined)
No. of cured mice (Plasmodium berghei [1]): 5
Delta mean survival time (Plasmodium berghei [12]): 2.9
Delta mean survival time (Plasmodium berghei [13]): 3.9
No. of cured mice (Plasmodium berghei [11]): 3
No. of cured mice (Plasmodium berghei [4]): 3
No. of cured mice (Plasmodium berghei [5]): 4
Delta mean survival time (Plasmodium berghei [6]): 0.1
No. of cured mice (Plasmodium berghei [7]): 5
No. of cured mice (Plasmodium berghei [8]): 4
Delta mean survival time (Plasmodium berghei [9]): 19.9

CCN(CC)CC(C)(C)C/N=C1\CC(c2ccc(C(F)(F)F)cc2)Cc2nc3ccc(Cl)cc3c(O)c21 (centres undefined)
No. of cured mice (Plasmodium berghei [1]): 5
Delta mean survival time (Plasmodium berghei [12]): 1.3
Delta mean survival time (Plasmodium berghei [13]): 49.6
Delta mean survival time (Plasmodium berghei [14]): 13.6
No. of cured mice (Plasmodium berghei [11]): 2
No. of cured mice (Plasmodium berghei [4]): 4
No. of cured mice (Plasmodium berghei [5]): 2
Delta mean survival time (Plasmodium berghei [6]): 8.6
No. of cured mice (Plasmodium berghei [7]): 4
No. of cured mice (Plasmodium berghei [8]): 4
Delta mean survival time (Plasmodium berghei [9]): 10.3

CC1/C(=N\CCCN(C)C)c2c(nc3ccc(Cl)cc3c2O)CC1c1ccc(C(F)(F)F)cc1 (stereo in doubt; cis)
No. of cured mice (Plasmodium berghei [1]; 160 mg/kg): 4
Delta mean survival time (Plasmodium berghei [12]; 640 mg/kg): 2.3
Delta mean survival time (Plasmodium berghei [15]): 3
Delta mean survival time (Plasmodium berghei [13]; 320 mg/kg): 3.1
No. of toxic deaths (Plasmodium berghei [3]): 1
No. of cured mice (Plasmodium berghei [11]; 20 mg/kg): 4
No. of cured mice (Plasmodium berghei [5]): 5
Delta mean survival time (Plasmodium berghei [6]; 20 mg/kg): 10.7
No. of cured mice (Plasmodium berghei [7]): 5
